This passage reports Activity, IC50 and inhibition in vivo results from ChEMBL document CHEMBL1123918, “Thromboxane synthetase inhibitors and antihypertensive agents. 4. N-[(1H-imidazol-1-yl)alkyl] derivatives of quinazoline-2,4(1H,3H)-diones, quinazolin-4(3H)-ones, and 1,2,3-benzotriazin-4(3H)-ones” (J Med Chem, 1987).

The source made the active and inactive calls. The calls are words filed in the database; no cut-off is given here.

Test [1] addresses T1, Thromboxane-A synthase (Rattus norvegicus) (UniProt P49430).
T1 sequence (whole entry): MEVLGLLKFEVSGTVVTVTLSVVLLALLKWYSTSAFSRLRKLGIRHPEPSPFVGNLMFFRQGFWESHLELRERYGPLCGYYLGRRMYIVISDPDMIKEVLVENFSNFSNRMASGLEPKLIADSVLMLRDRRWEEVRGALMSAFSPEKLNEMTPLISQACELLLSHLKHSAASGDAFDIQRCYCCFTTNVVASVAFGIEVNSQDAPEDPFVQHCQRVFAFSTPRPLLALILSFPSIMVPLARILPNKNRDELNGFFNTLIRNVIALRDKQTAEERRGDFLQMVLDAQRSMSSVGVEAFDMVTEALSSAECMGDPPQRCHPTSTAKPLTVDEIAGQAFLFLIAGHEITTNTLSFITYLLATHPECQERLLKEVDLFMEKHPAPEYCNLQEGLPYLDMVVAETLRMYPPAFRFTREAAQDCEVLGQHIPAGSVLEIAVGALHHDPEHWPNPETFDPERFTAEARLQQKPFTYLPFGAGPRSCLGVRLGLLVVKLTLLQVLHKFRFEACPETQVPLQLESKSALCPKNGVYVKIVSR
Nature of the test: Tested for antihypertensive activity in spontaneously hypertensive rats at 100 mg/kg peroral dosage for 2 days; I is inactive. The class given is functional, organism-based. Further details: dose 100 mg/kg. The gist of the method: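 Male 16-week-old Okamoto SHR (mean arterial pressure about 170 mmHg) gavaged with compound suspended in 2% preboiled starch (50 mg/mL) at 100 mg/kg or less, with 0.9% NaCl load 25 mL/kg; identical second dose without saline 24 h later. Mean arterial pressure measured 28 h after first dose; one to three rats per compound.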

For test [2], the target named is T2, Thromboxane-A synthase (Rattus norvegicus, UniProt P49430).
T2 sequence (P49430 whole entry): T1 sequence (whole entry)
The experiment in a line: Tested for inhibition of thromboxane synthetase from spontaneously hypertensive rats. The gist of the method: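 Washed SHR platelets in oxygenated Krebs phosphate buffer pH 7.4 (4.5-6.0 X 10^4 platelets/µL) incubated with vehicle or drug 10 min at 37 °C; stopped with ice and citric acid. TXB2 measured by direct RIA. Percent inhibition is relative to vehicle controls after background subtraction. IC50 is read from a plot of inhibition vs log concentration.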

Test [3] concerns Oryctolagus cuniculus. The experiment in a line: Tested for inhibition of thromboxane formation in rabbit platelets at 1.0 hr by administration of 10 mg/kg intravenous bolus dose. The class given is functional. In outline: (§1)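 Rabbits given compound in 0.9% sterile saline IV, as a bolus or by infusion pump. Blood drawn 5 min predose and at 0.5, 1, 2 and 3 h, then clotted 2 h at 37 °C and held 2 h on ice. Serum mixed with indomethacin, stored at -20 °C, and diluted in pH 7.4 phosphate buffer. TXB2 measured by direct RIA.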

The test system of test [4] is Oryctolagus cuniculus. The experiment in a line: Tested for inhibition of thromboxane formation in rabbit platelets at 2 hr by administration of 0.3 mg/kg intravenous bolus dose. In kind it is functional. In outline: as §1
The subject of test [5] is Oryctolagus cuniculus. The experiment in a line: Tested for inhibition of thromboxane formation in rabbit platelets at 3 hr by administration of 0.3 mg/kg intravenous bolus dose. The class given is functional. The gist of the method: as §1
Test [6] concerns Oryctolagus cuniculus. Nature of the test: Tested for inhibition of thromboxane formation in rabbit platelets at 3 hr by administration of 10 mg/kg intravenous bolus dose. The class given is functional. In outline:
as §1

The species named for test [7] is Homo sapiens. The experiment in a line: Tested for inhibition of thromboxane formation in human platelets. The class given is functional. In outline:
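Platelets from four healthy human volunteers were isolated with a small amount of prostaglandin E1 to prevent aggregation, then treated with compound, standard or vehicle. TXB2 measured by direct RIA. IC50 is read graphically from percent inhibition vs log concentration curves.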

Test [8] deals with Oryctolagus cuniculus. Nature of the test: Tested for inhibition of thromboxane formation in rabbit platelets at 0.5 hr by administration of 0.3 mg/kg intravenous bolus dose. In kind it is functional. In outline: as §1
In test [9] the test system is Oryctolagus cuniculus. Nature of the test: Tested for inhibition of thromboxane formation in rabbit platelets at 1.0 hr by administration of 0.3 mg/kg intravenous bolus dose. The class given is functional. The gist of the method:
as §1

Test [10] relates to Oryctolagus cuniculus. The experiment in a line: Tested for inhibition of thromboxane formation in rabbit platelets at 0.5 hr by administration of 0.5 mg/kg/h perfused dose. In kind it is functional. The gist of the method: as §1
Test [11] deals with Oryctolagus cuniculus. Nature of the test: Tested for inhibition of thromboxane formation in rabbit platelets at 1.0 hr by administration of 0.1 mg/kg intravenous bolus dose. The class given is functional. In outline: as §1
Test [12] relates to Oryctolagus cuniculus. The experiment in a line: Tested for inhibition of thromboxane formation in rabbit platelets at 1.0 hr by administration of 0.5 mg/kg/h perfused dose. The class given is functional. In outline: as §1
The test system of test [13] is Oryctolagus cuniculus. Nature of the test: Tested for inhibition of thromboxane formation in rabbit platelets at 2 hr by administration of 0.1 mg/kg intravenous bolus dose. The class given is functional. In outline: as §1
The test system of test [14] is Oryctolagus cuniculus. The experiment in a line: Tested for inhibition of thromboxane formation in rabbit platelets at 3 hr by administration of 0.1 mg/kg intravenous bolus dose. In kind it is functional. The gist of the method:
as §1

Test [15] relates to Oryctolagus cuniculus. Nature of the test: Tested for inhibition of thromboxane formation in rabbit platelets at 0.5 hr by administration of 0.1 mg/kg intravenous bolus dose. In kind it is functional. In outline: as §1

Take `CC(Cn1ccnc1)Cn1cnc2ccc(Cl)cc2c1=O` (configuration not stated): the outcome in [1] was inactive. The compound further had an IC50 in [2] of 90 nM.

As for `Cc1ccc2[nH]c(=O)n(CC(C)Cn3ccnc3)c(=O)c2c1` (configuration not stated), in [1], the outcome was inactive. This compound also registered an IC50 in test [2] of 3 nM.

As to `O=C(O)c1ccc(OCCn2ccnc2)cc1` [DAZOXIBEN], the outcome in test [1] was inactive. Also, the inhibition in vivo at 10 mg/kg in test [3] was 94.7%; in test [6] it was 74.5%. Moreover, the inhibition in vivo at 0.3 mg/kg in test [4] came to 13.6%; in [5] it was 22.8%; in [8], 45.9%; in test [9], 30.1%. Further, the half-inhibitory concentration (IC50) in [7] worked out at 5030 nM.

`Cc1ccc(N)c(C(=O)NCC(C)Cn2ccnc2)c1` (configuration not stated): the outcome in [1] was inactive. Besides, the IC50 in [2] amounted to 1300 nM.

On to `CC(Cn1ccnc1)Cn1c(=O)[nH]c2cc(Cl)ccc2c1=O` (configuration not stated), for which the inhibition in vivo at 0.3 mg/kg in [4] worked out at 60.8%; in test [5], 53.1%; in test [8], 88.9%; in test [9] it was 82.8%. For the same compound, in test [7], half-maximal inhibition (IC50) was put at 21.2 nM. This compound also yielded an inhibition in vivo at 0.5 mg/kg/h in test [10] of 95.9%. The inhibition in vivo at 0.1 mg/kg in [11] was 62.8%; in test [13] it was 39.5%; in [14], 46.2%; in [15], 73.6%. Further, the inhibition in vivo at 0.5 mg/kg in test [12] is 98.1%.

Consider `CC(CNC(=O)c1ccccc1N)Cn1ccnc1` (configuration not stated), for which the outcome in test [1] was inactive. The same compound had an IC50 in [2] of 2500 nM.

As to `CC(Cn1ccnc1)Cn1nnc2ccc(Cl)cc2c1=O` (configuration not stated), the outcome in [1] was inactive. This compound also yielded an IC50 in test [2] of 900 nM.

For the compound `O=c1[nH]c2ccccc2c(=O)n1CCCn1ccnc1`, in test [1], the result was inactive. The half-maximal inhibitory concentration (IC50) in test [2] was determined as 600 nM.

As for `Cc1ccc(N)c(C(=O)NCCCCn2ccnc2)c1`, in [1], the outcome was inactive. Also, half-maximal inhibition in test [2] (IC50) required 340 nM.

Turning to `Cc1ccc2[nH]c(=O)n(CCCn3ccnc3)c(=O)c2c1`, the result in test [1] was inactive. In [2], this compound came in with a half-inhibitory concentration (IC50) of 20 nM.

Consider `CC(Cn1ccnc1)Cn1nnc2ccc(Br)cc2c1=O` (configuration not stated), for which the result in test [1] was inactive. Moreover, in [2], the IC50 came out at 1700 nM.

As for `O=c1[nH]c2cc(Cl)ccc2c(=O)n1CCCn1ccnc1`, the result in test [1] was inactive. The compound further registered a half-inhibitory concentration (IC50) in test [2] of 180 nM.

Turning to `O=c1[nH]c2ccc(Cl)cc2c(=O)n1CCCCCCCCCCn1ccnc1`, the outcome in test [1] was inactive. The compound also displayed a half-inhibitory concentration (IC50) in test [2] of 7 nM.

For the compound `CC(Cn1ccnc1)Cn1c(=O)[nH]c2c(Cl)cccc2c1=O` (configuration not stated), the outcome in test [1] was inactive. The midpoint of inhibition in [2], the IC50, lay at 10 nM.

As for `CC(CNC(=O)c1cc(Br)ccc1N)Cn1ccnc1` (configuration not stated), the outcome in test [1] was inactive. In addition, in test [2], the midpoint of inhibition, the IC50, lay at 290 nM.

`O=c1[nH]c2ccc(Br)cc2c(=O)n1CCCn1ccnc1`: in [1], the result was inactive. Besides, the midpoint of inhibition in [2], the IC50, lay at 100 nM.

Usually IC50 stands for the midpoint of a concentration-inhibition curve. A lower IC50 goes with greater potency. What is called inhibition in vivo is the change of the read-out against control, counted positive when it falls.
